The subject of one series is Hepatitis C virus. Description: Antiviral activity against HCV genotype 1b con1 infected in human Huh-luc/neo-ET cells assessed as inhibition of viral replication after 72 hrs. Format: functional, organism-based, Hepacivirus hominis. Conditions: isolate Con1, Huh-luc/neo-ET. The method in brief:
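Firefly-luciferase reporter in the Con1 genotype 1b subgenomic replicon used to follow HCV replication in Huh-luc/neo-ET cells, tested without G418 (routinely kept in DMEM, 10% FBS, 1 mM nonessential amino acids, 250 µg/ml G418, 37 °C, 5% CO2). Luciferase read on a plate reader. EC50 = concentration giving 50% inhibition of replication versus DMSO vehicle. Mean ± SD of three independent experiments.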

Series [1] can be described thus: Cytotoxicity against human Huh-luc/neo-ET cells assessed as cell growth inhibition. Format: cell-based. The method in brief: (§1)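 Cell growth measured against DMSO vehicle in HepG2.2.15 cells (MEME, 10% FCS, 50 µg/ml kanamycin) or in Huh-luc/neo-ET cells. IC50 = concentration giving 50% inhibition of cell growth. Mean ± SD of three independent experiments.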
In another series the test system is Hepatitis B virus. Description: Antiviral activity against HBV infected in human HepG2(2.2.15) cells assessed as inhibition of viral DNA level after 6 days by Southern blot analysis. Format: functional. Conditions: HepG2 2.2.15, 144 h. The essentials: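 HepG2.2.15 cells (HBV genome integrated; MEME, 10% FCS, kanamycin) seeded ~5 × 10^5 per well and grown 6 days, then given compound for 6 days with fresh medium every other day. Total DNA (20 μg) run on 1% agarose, blotted, hybridized overnight at 65 °C with 32P-labeled full-length HBV probe; read by film or PhosphorImager.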

Series [2] in a line: Therapeutic index, ratio of IC50 for human Huh-luc/neo-ET cells to EC50 for HCV genotype 1b con1. Format: toxicity. To be noted: Huh-luc/neo-ET cells (HCV genotype 1b con1), read-out: Ratio IC50/EC50.
For series [3], the system named is HepG2 2.2.15. As to the kind of experiment: Cytotoxicity against human HepG2(2.2.15) cells assessed as cell growth inhibition. Format: cell-based. The essentials:
as §1

The target of series [4] is Heat shock cognate 71 kDa protein (Homo sapiens) (UniProt P11142). As to the kind of experiment: Displacement of biotinylated-rac-cryptopleurine from recombinant HSC70 (unknown origin) […] by Western blot analysis. The method in brief: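 Biotinylated rac-cryptopleurine loaded overnight at room temperature onto streptavidin resin in 50% DMSO/50% protein-binding buffer (20 mM Hepes pH 7.9, 100 mM NaCl, 0.5% NP-40, 6 mM MgCl2). Resin washed, then incubated 2 h at room temperature with recombinant His-Hsc70 (E. coli BL21(DE3)pLysS, Ni-NTA purified) in 2.5% BSA. Bound Hsc70 eluted with buffer alone or with compound.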

For series [5] the target is unchanged. As to the kind of experiment: Allosteric regulation of recombinant HSC70 (unknown origin) ATPase activity assessed as increase in ADP production at 10 uM after 10 mins in presence of HCV wild type poly U/UC RNA by HPLC analysis. The essentials: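 Recombinant Hsc70 (0.25 μM) incubated with compound at 10 μM plus ATP and 0.5 μM HCV wild-type poly U/UC RNA in MOPS buffer pH 7.4 (Mg(OAc)2, KOAc, DTT, BSA), 37 °C, 10 min. Stopped with TCA (15% final), extracted with trichlorotrifluoroethane:trioctylamine, ADP quantified by HPLC against standard curve on same column. Mean ± SD, three experiments.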

The target is the same in series [6]. Description: Induction of HSC70 (unknown origin) chaperone activity assessed as reactivation of guanidine-denatured luciferase at 10 uM in presence of human recombinant CHIP by luciferase reporter gene assay.
The subject of series [7] is HepG2 2.2.15. As to the kind of experiment: Effect on HSC70 expression in human HepG2(2.2.15) cells at 3 nM measured up to 72 hrs by Western blot analysis. Format: functional, cell-based. In general terms: A western blot detects proteins with antibodies after separation by electrophoresis.
The target of series [8] is Heat shock cognate 71 kDa protein (Homo sapiens) (UniProt P11142). As to the kind of experiment: Induction of HSC70 chaperone activity in human Huh-luc/neo-ET cells assessed as reduction in HCV RNA NS3 protein expression at 3 nM after 24 hrs. Format: cell-based. The essentials:
(§2)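 Huh-luc/neo-ET replicon cells transiently transfected with FLAG-tagged CHIP plasmid or empty vector and treated with compound for 24 h. HCV RNA and NS3 and NS5A protein levels measured. Representative of more than two independent experiments; two-tailed Student's t-test, p < .05.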

A short description of series [9]: Effect on […] CHIP expression in human Huh-luc/neo-ET cells at 3 nM after 24 hrs. Format: ADME, cell-based. To be noted: 0.003 µM.
The target in series [10] is Heat shock cognate 71 kDa protein (Homo sapiens) (UniProt P11142). Description: Induction of HSC70 chaperone activity in human Huh-luc/neo-ET cells co-transfected with FLAG-tagged CHIP assessed as reduction in HCV RNA NS5A protein expression at 3 nM after 24 hrs. Format: cell-based. The method in brief:
as §2

Series [11] shares this target. Description: Induction of HSC70 chaperone activity in human Huh-luc/neo-ET cells assessed as reduction in HCV RNA NS5A protein expression at 3 nM after 24 hrs. Format: cell-based. The essentials:
as §2

Series [12] shares this target. As to the kind of experiment: Induction of HSC70 chaperone activity in human Huh-luc/neo-ET cells co-transfected with FLAG-tagged CHIP assessed as reduction in HCV RNA NS3 protein expression at 3 nM after 24 hrs. Format: cell-based. The method in brief:
as §2

The target is the same in series [13]. Description: Induction of HSC70 chaperone activity in human Huh-luc/neo-ET cells assessed as reduction in HCV RNA NS3 protein expression at 6 nM after 24 hrs. Format: cell-based. The method in brief:
(§3)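 Huh-luc/neo-ET replicon cells (HCV 1b Con1, DMEM, 10% FBS) transiently transfected with FLAG-CHIP plasmid or empty vector, then treated 24 h with compound. HCV RNA, NS3 and NS5A protein levels measured. Representative of more than two independent experiments; two-tailed Student's t-test, p < .05.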

Series [14] in a line: Effect on […] CHIP expression in human Huh-luc/neo-ET cells at 6 nM after 24 hrs. Format: ADME, cell-based. Conditions: 0.006 µM.
For series [15], the target named is Heat shock cognate 71 kDa protein (Homo sapiens) (UniProt P11142). As to the kind of experiment: Induction of HSC70 chaperone activity in human Huh-luc/neo-ET cells co-transfected with FLAG-tagged CHIP assessed as reduction in HCV RNA NS5A protein expression at 6 nM after 24 hrs. Format: cell-based. The essentials:
as §3

The subject of a further series is Huh-luc/neo-ET. Description: Effect on HSC70 expression in human Huh-luc/neo-ET cells at 6 nM measured up to 72 hrs by Western blot analysis.
For series [16], the target named is Heat shock cognate 71 kDa protein (Homo sapiens) (UniProt P11142). As to the kind of experiment: Induction of HSC70 chaperone activity in human Huh-luc/neo-ET cells assessed as reduction in HCV RNA NS5A protein expression at 6 nM after 24 hrs. Format: cell-based. The essentials:
as §3

Series [17] has the same target. As to the kind of experiment: Induction of HSC70 chaperone activity in human Huh-luc/neo-ET cells co-transfected with FLAG-tagged CHIP assessed as reduction in HCV RNA NS3 protein expression at 6 nM after 24 hrs. Format: cell-based. The essentials: as §3

The source made the active and inactive calls. No cut-off for these calls is given here.

The term EC50 denotes the concentration giving half of the maximal effect. The term IC50 denotes the concentration that inhibits the measured activity by half. Usually EC10 stands for the concentration at which the effect reaches the 10% level.

Sequence of Heat shock cognate 71 kDa protein (Homo sapiens) (P11142 2-646 limits assumed): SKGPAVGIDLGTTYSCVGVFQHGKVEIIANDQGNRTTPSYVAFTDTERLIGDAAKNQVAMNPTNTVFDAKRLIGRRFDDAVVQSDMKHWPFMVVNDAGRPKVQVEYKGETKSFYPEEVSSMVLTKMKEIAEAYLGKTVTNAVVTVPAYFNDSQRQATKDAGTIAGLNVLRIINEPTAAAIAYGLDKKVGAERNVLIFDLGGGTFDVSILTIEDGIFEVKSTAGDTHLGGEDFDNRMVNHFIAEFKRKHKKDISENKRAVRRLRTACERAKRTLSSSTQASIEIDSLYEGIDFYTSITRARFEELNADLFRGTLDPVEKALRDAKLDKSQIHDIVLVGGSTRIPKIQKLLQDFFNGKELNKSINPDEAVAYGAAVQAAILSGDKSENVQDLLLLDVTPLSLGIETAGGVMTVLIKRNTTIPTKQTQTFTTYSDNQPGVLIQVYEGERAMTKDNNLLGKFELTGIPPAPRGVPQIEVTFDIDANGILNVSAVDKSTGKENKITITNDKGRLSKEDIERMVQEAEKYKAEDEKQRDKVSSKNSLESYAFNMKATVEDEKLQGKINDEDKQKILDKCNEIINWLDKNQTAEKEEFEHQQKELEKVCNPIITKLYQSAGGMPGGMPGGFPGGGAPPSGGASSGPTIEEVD

`COc1ccc2c3c(c4cc(OC)c(OC)cc4c2c1)C[C@H]1C[C@@H](O)CCN1C3` (racemic): the EC50 in the series on Hepatitis C virus was 4.9 nM. The values for the IC50 (in series [1]; with HepG2 2.2.15 [3]) were 42.1 nM and 134 nM, respectively. The 10% effect concentration (EC10) in the series with Hepatitis B virus is over 26 nM. Moreover, the selectivity ratio in series [2] turned out to be 8.59. Also, in [4], the “displacement activity (active/not active)” value was “inactive”.

Regarding `COc1ccc2c3c(c4cc(OC)c(OC)cc4c2c1)C[C@H]1CC[C@@H](O)CN1C3` (racemic), the concentration for a half-maximal effect (EC50) in the series on Hepatitis C virus is 3 nM. Further, the half-maximal inhibitory concentration (IC50) in series [1] came to 21.3 nM; with HepG2 2.2.15 [3], 258 nM. Further, the EC10 in the series with Hepatitis B virus is over 25 nM. Further, in series [2], the selectivity ratio was 7.1. In series [5], the result was Active. In addition, in [4], the “displacement activity (active/not active)” value was “inactive”.

With `COc1ccc2c3c(c4cc(OC)c(OC)cc4c2c1)C[C@H]1CCCCN1C3` [CRYPTOPLEURINE], the result in series [6], in series [8], in series [10], in series [11], in series [5] and in series [12] was Active. Besides, the concentration for an effect of 10% (EC10) in the series on Hepatitis B virus is over 30 nM. For the same compound, in the series on HepG2 2.2.15 [7], the result was inactive. Also, the Activity entry in [9] is reported as “Non-Toxic”.

As to `COc1ccc2c3c(c4cc(OC)c(OC)cc4c2c1)C[C@H]1CN(C2CC2)CN1C3` (racemic), the EC50 with Hepatitis C virus turned out to be 750 nM. In addition, the figures for the IC50 (in [1]; in the series with HepG2 2.2.15 [3]) were 1000 nM and 820 nM, respectively. Besides, the 10% effect concentration (EC10) in the series with Hepatitis B virus is over 300 nM. In [2], the selectivity ratio worked out at 1.33.

For the compound `COc1ccc2c3c(c4cc(OC)c(OC)cc4c2c1)C[C@H]1CCOCN1C3` (racemic), in the series on Hepatitis C virus, the EC50 worked out at 651 nM. Moreover, the IC50 in [1] came out at 1000 nM; in the series with HepG2 2.2.15 [3] it was 1100 nM. In addition, the concentration for an effect of 10% (EC10) in the series with Hepatitis B virus is over 500 nM. Also, the selectivity ratio in [2] turned out to be 1.54.

Regarding `COc1ccc2c3c(c4cc(OC)c(OC)cc4c2c1)C[C@H]1CC[C@H](O)CN1C3` (racemic), the concentration giving a half-maximal response (EC50) with Hepatitis C virus was 246 nM. The 50% inhibitory concentration (IC50) in series [1] is 3750 nM; in the series on HepG2 2.2.15 [3] it was 1600 nM. In addition, the 10% effect concentration (EC10) in the series on Hepatitis B virus was over 3000 nM. The selectivity ratio in series [2] was found to be 15.2. Further, the outcome in series [5] was Active. For the same compound, the “displacement activity (active/not active)” value in series [4] is “inactive”.

As for `COc1ccc2c3c(c4cc(OC)c(OC)cc4c2c1)C[C@H]1C[C@H](O)CCN1C3`, the result in series [13], in [6], in series [15], in series [16], in series [17] and in series [5] was Active. In series [14], the Activity entry was “Non-Toxic”. In addition, the 50% effective concentration (EC50) in the series with Hepatitis C virus came out at 1.4 nM. In addition, the results for the half-inhibitory concentration (IC50) (in series [1]; in the series on HepG2 2.2.15 [3]) were 5 nM and 49 nM, respectively. In addition, the EC10 in the series with Hepatitis B virus was over 5.5 nM. Also, the selectivity ratio in [2] was 3.57. For the same compound, the result with Huh-luc/neo-ET was inactive. The “displacement activity (active/not active)” value in [4] is “Active”.

Regarding `COc1cc2c3c(c4cc(OC)c(OC)cc4c2cc1OC)[C@H](O)[C@@H]1CCCN1C3`, the EC50 in the series on Hepatitis C virus came to 31.5 nM. For the same compound, the IC50 was 91 nM in [1] and 98.9 nM with HepG2 2.2.15 [3]. The EC10 in the series with Hepatitis B virus was over 300 nM. In [2], the selectivity ratio came to 2.89.

`COc1ccc2c3c(c4cc(OC)c(OC)cc4c2c1)C[C@H]1CCOCCN1C3` (racemic): the EC50 in the series with Hepatitis C virus was 16.7 nM. For the same compound, the IC50 in series [1] is 120 nM; in the series with HepG2 2.2.15 [3], 4000 nM. In the series on Hepatitis B virus, the EC10 is over 300 nM. For the same compound, the selectivity ratio in series [2] stood at 7.19.

`COc1ccc2c3c(c4cc(OC)c(OC)cc4c2c1)C[C@H]1CNCCN1C3` (racemic): the concentration giving a half-maximal response (EC50) with Hepatitis C virus turned out to be 183 nM. The half-inhibitory concentration (IC50) in [1] turned out to be 1000 nM; in the series with HepG2 2.2.15 [3], 1400 nM. Also, the EC10 with Hepatitis B virus was over 500 nM. The selectivity ratio in series [2] was found to be 5.46.

For `COc1ccc2c3c(c4cc(OC)c(OC)cc4c2c1)C[C@H]1CCCCCN1C3` (racemic), the half-maximal effective concentration (EC50) in the series on Hepatitis C virus came to 52.3 nM. For the same compound, the IC50 in [1] was 300 nM; in the series with HepG2 2.2.15 [3], 2700 nM. For the same compound, the EC10 with Hepatitis B virus was over 1000 nM. The selectivity ratio in series [2] came out at 5.75.

On to `COc1ccc2c3c(c4cc(OC)c(OC)cc4c2c1)C[C@H]1CCN(N(C)C)CN1C3` (racemic), for which the EC50 with Hepatitis C virus turned out to be 3750 nM. Also, the concentration for half-maximal inhibition (IC50) stood at 4000 nM in series [1] and 2400 nM in the series on HepG2 2.2.15 [3]. Further, in the series on Hepatitis B virus, the EC10 was over 900 nM. In series [2], the selectivity ratio turned out to be 1.07.

(Values after ChEMBL document CHEMBL4219061, “Structure-activity relationships of cryptopleurine analogs with E-ring modifications as anti-hepatitis C virus agents” (Bioorg Med Chem, 2018).)
